One data set has as its system PAR. Nature of the data set: PAR levels in PBMC and tumor biopsies. Type of data set: in vivo, human.
Data set [1] can be described thus: Non-compartmental pharmacokinetics. In kind it is in vivo, human. Put shortly:
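Patients took oral drug twice daily, continuously, at 50–500 mg BID. Plasma parent drug and active metabolite M8 were measured by a validated assay. Parameters were derived non-compartmentally on day 1 and reported as geometric mean (SD). Accumulation indices for Cmax and AUC0–8 were compared with theoretical values from D1 half-lives. Dose proportionality was tested on day-1 Cmax and AUC0-inf (95% CI of coefficient including 1).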

[2] abbreviates: geometric mean (standard deviation).

Data on one molecule can be found in article PMC9116722 (Cancer chemotherapy and pharmacology, 2022).

One may read the Vd/F as the volume of distribution divided by bioavailability. For the molecule `C[C@]1(c2nc3c(C(N)=O)cccc3[nH]2)CCCN1` [veliparib], the “reduction of tumor PAR level” value in the data set on PAR (DL8, one evaluable patient) is recorded as ≥ 99%. Besides, in the data set on PAR (at 2 hours and 24 hours, most samples, particularly higher dose levels), the “PBMC PAR levels after administration” value is “decreased”. Besides, the PK dose dependence result in data set [1] (50-500 mg BID) was “linear with dose”. The theoretical accumulation index in data set [1] (calculated from D1 half-lives, geometric mean (SD)) is on record as 1.34 (1.12). In addition, in data set [1] (setting [2]), the “accumulation index for AUC0–8” value is recorded as 1.30 (1.29) and the “accumulation index for Cmax” value is 1.24 (1.37). In addition, in data set [1] (human, in vivo, oral), the Vd/F was found to be 123 L. In addition, the Cl/F in data set [1] (non-compartmental, current study) is 15.9 (1.40) L/h.
